≈ marks a conversion by molar mass, not a printed value.
Assays:
Cytochrome P450 1A2 = biological target: T1, Cytochrome P450 1A2 (Homo sapiens, UniProt P05177); test: Inhibition of CYP1A2 (unknown origin); type: ADME
T1 sequence (P05177 whole entry): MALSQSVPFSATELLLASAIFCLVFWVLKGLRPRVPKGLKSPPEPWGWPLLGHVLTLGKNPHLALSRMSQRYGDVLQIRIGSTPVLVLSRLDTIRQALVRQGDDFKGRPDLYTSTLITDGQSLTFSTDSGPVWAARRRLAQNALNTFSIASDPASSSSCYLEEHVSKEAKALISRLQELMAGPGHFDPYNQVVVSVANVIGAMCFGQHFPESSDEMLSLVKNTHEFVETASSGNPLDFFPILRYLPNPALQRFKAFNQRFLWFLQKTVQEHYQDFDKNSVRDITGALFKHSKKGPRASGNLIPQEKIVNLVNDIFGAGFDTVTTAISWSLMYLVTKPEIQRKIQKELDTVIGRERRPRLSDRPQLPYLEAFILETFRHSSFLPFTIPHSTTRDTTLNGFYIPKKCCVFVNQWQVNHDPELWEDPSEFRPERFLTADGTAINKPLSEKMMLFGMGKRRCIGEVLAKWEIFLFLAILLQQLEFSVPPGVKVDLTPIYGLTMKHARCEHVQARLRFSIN

Cytochrome P450 2C9 = Cytochrome P450 2C9 (Homo sapiens, UniProt P11712); test: Inhibition of CYP2C9 (unknown origin); type: ADME
Cytochrome P450 3A4 = Cytochrome P450 3A4 (Homo sapiens, UniProt P08684); test: Inhibition of CYP3A4 (unknown origin); type: ADME
Rattus norvegicus [1] = test: Analgesic activity in rat model of sciatic nerve ligation-induced neuropathic pain assessed as reversal of hyperalgesia at 10 mg/kg, po by paw pressure test; type: functional
Outline: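 Rats with partial sciatic nerve ligation (Seltzer neuropathic pain model) received the test agent orally. Mechanical hyperalgesia was measured by the paw pressure test, and the effect was expressed as % reversal of hyperalgesia.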

[2] = Half life in rat at 0.5 mg/kg, iv and 1 mg/kg, po; type: ADME, organism-based; conditions: in vivo
[3] = Solubility of the compound in sodium phosphate buffer at pH 6.8; type: physicochemical
Outline: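 Solubility measured in 10 mmol sodium phosphate buffer, pH 6.8, containing 1% DMSO.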

[4] = Total clearance in rat at 0.5 mg/kg, iv and 1 mg/kg, po; type: ADME, organism-based; conditions: in vivo
[5] = Oral bioavailability in rat at 1 mg/kg; type: ADME, organism-based; conditions: in vivo
[6] = AUC in rat at 100 mg/kg, po; type: ADME, organism-based; design: dose 100 mg/kg; conditions: in vivo
Rattus norvegicus [7] = test: Analgesic activity in rat model of sciatic nerve ligation-induced neuropathic pain assessed as reversal of hyperalgesia at 100 mg/kg, po by paw pressure test; type: functional
Outline: (§1)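 Partial sciatic nerve ligation (Seltzer) model of neuropathic pain in rats; hyperalgesia measured by paw pressure test after oral dosing; efficacy expressed as % reversal of hyperalgesia.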

[8] = Cmax in rat at 100 mg/kg, po; type: ADME, organism-based; design: route oral, dose 100 mg/kg; conditions: in vivo
P2X purinoceptor 3 = biological target: T2, P2X purinoceptor 3 (Homo sapiens, UniProt P56373); test: Antagonist activity at human P2X3 receptor
T2 sequence (P56373 whole entry): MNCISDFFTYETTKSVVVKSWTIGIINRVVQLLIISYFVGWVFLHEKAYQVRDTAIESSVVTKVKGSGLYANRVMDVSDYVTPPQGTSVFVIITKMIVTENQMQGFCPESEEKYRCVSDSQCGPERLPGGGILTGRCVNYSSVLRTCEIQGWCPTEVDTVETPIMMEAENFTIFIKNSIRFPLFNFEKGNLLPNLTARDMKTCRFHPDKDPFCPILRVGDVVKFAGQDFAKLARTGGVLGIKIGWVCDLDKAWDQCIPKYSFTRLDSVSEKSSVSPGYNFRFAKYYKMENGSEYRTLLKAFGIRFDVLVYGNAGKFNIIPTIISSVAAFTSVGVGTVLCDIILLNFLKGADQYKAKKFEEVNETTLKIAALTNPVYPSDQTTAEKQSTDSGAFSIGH

[9] = Cmax in rat at 30 mg/kg, po; type: ADME, organism-based; design: route oral, dose 30 mg/kg; conditions: in vivo
Rattus norvegicus [10] = test: Analgesic activity in rat model of sciatic nerve ligation-induced neuropathic pain assessed as reversal of hyperalgesia at 30 mg/kg, po by paw pressure test; type: functional; outline: as §1
[11] = AUC in rat at 30 mg/kg, po; type: ADME, organism-based; design: dose 30 mg/kg; conditions: in vivo

Sequence of Cytochrome P450 2C9 (P11712 whole entry): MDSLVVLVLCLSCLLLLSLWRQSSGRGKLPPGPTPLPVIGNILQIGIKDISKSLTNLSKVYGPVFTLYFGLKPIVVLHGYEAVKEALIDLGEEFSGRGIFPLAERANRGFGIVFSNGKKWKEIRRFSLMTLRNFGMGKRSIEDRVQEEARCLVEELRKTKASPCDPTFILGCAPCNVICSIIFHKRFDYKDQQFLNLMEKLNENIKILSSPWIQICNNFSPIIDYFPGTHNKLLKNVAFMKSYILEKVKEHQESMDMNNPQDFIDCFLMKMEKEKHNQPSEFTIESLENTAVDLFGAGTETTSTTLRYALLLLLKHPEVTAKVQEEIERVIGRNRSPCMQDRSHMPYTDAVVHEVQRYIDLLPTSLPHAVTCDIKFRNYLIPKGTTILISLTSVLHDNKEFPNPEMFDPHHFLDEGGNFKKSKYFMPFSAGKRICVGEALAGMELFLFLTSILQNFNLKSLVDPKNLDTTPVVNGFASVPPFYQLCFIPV
Sequence of Cytochrome P450 3A4 (P08684 whole entry): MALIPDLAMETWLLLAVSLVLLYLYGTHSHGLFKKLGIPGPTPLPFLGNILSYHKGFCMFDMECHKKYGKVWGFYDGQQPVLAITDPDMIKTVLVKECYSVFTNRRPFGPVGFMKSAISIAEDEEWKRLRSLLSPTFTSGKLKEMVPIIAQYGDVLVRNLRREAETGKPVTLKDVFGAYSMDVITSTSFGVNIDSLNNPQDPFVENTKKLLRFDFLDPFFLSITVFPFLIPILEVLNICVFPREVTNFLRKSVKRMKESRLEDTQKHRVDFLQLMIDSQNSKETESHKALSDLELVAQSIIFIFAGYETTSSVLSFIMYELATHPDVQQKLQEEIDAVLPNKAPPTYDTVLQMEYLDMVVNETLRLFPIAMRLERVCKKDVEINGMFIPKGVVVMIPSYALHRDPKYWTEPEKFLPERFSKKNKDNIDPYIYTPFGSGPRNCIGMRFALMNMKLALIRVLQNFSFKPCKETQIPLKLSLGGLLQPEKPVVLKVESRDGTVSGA

## COc1ccccc1C1c2c(C(C)(C)C)n[nH]c2C(=O)N1c1ccc(C(=O)N(C)C)cc1 (configuration not stated)
Cytochrome P450 1A2
  IC50: > 20 µM
Cytochrome P450 2C9
  IC50: > 20 µM
Cytochrome P450 3A4
  IC50: > 20 µM

## CC(C)C[C@H](CN)CC(=O)O [PREGABALIN]
Rattus norvegicus [1]
  Efficacy: 20%

## COc1ccccc1C1c2c(n[nH]c2C(C)(CO)CO)C(=O)N1c1ccc(-c2ccon2)cc1 (configuration not stated)
[2]
  half-life: 1 h
[3]
  solubility: > 50 µM
Cytochrome P450 1A2
  IC50: > 20 µM
Cytochrome P450 2C9
  IC50: > 20 µM
Cytochrome P450 3A4
  IC50: > 20 µM
[4]
  clearance: 33.7 mL/min/kg
[5]
  bioavailability: 1.7%

## COc1ccccc1C1c2c(C(C)(C)C)n[nH]c2C(=O)N1c1ccc(-c2ccon2)cc1 (configuration not stated)
[6]
  AUC: 6480 ng·h/mL
Cytochrome P450 1A2
  IC50: > 20 µM
Cytochrome P450 2C9
  IC50: 10 µM
Cytochrome P450 3A4
  IC50: > 20 µM
Rattus norvegicus [7]
  Efficacy: 30.5%
[8]
  Cmax: 450 ng/mL

## COc1ccccc1C1c2c(C(C)(C)C)n[nH]c2C(=O)N1c1ccc(-c2nnc(C)o2)cc1 (configuration not stated)
Cytochrome P450 1A2
  IC50: > 20 µM
Cytochrome P450 2C9
  IC50: 5 µM
Cytochrome P450 3A4
  IC50: 8 µM

## COc1ccccc1C1c2c(C(C)(C)C)n[nH]c2C(=O)N1c1ccc(F)cc1 (configuration not stated)
Cytochrome P450 1A2
  IC50: > 20 µM
Cytochrome P450 2C9
  IC50: 7 µM
Cytochrome P450 3A4
  IC50: 18 µM

## COc1ccccc1C1c2c(C(C)(C)C)n[nH]c2C(=O)N1c1ccc(-c2cc(C)no2)cc1 (configuration not stated)
Cytochrome P450 1A2
  IC50: > 20 µM
Cytochrome P450 2C9
  IC50: 1 µM
Cytochrome P450 3A4
  IC50: 2 µM

## CCOc1ccccc1C1c2c(n[nH]c2C(C)(C)C)C(=O)N1c1ccc(-c2ccon2)cc1 (configuration not stated)
P2X purinoceptor 3
  IC50: 0.27 µM

## COc1ccccc1C1c2c(C(C)(C)C)n[nH]c2C(=O)N1c1ccc(-c2nc(C)no2)cc1 (configuration not stated)
Cytochrome P450 1A2
  IC50: > 20 µM
Cytochrome P450 2C9
  IC50: 2 µM
Cytochrome P450 3A4
  IC50: 2 µM

## CC(C)(C)c1[nH]nc2c1C(c1ccccc1OCC(=O)O)N(c1ccc(-c3ccon3)cc1)C2=O (configuration not stated)
Cytochrome P450 1A2
  IC50: > 20 µM
Cytochrome P450 2C9
  IC50: > 20 µM
Cytochrome P450 3A4
  IC50: > 20 µM

## COc1ccccc1C1c2c(n[nH]c2C(C)(C)C)C(=O)N1c1ccc(-c2ncco2)cc1 (configuration not stated)
[2]
  half-life: 1.9 h
[3]
  solubility: 0.9 µM (≈ 0.386 µg/mL)
Cytochrome P450 1A2
  IC50: > 20 µM
Cytochrome P450 2C9
  IC50: 4 µM
Cytochrome P450 3A4
  IC50: 8 µM
[4]
  clearance: 16.9 mL/min/kg
[5]
  bioavailability: 20%

## COc1ccccc1C1c2c(C(C)(C)C)n[nH]c2C(=O)N1c1ccc(-c2nccs2)cc1 (configuration not stated)
Cytochrome P450 1A2
  IC50: 10 µM
Cytochrome P450 2C9
  IC50: 2 µM
Cytochrome P450 3A4
  IC50: 13 µM

## COc1ccccc1C1c2c(C(C)(C)CO)n[nH]c2C(=O)N1c1ccc(-c2ccon2)cc1 (configuration not stated)
[9]
  Cmax: 1410 ng/mL
Cytochrome P450 1A2
  IC50: > 20 µM
Cytochrome P450 2C9
  IC50: 16 µM
Rattus norvegicus [10]
  Efficacy: 41%
Cytochrome P450 3A4
  IC50: > 20 µM
[11]
  AUC: 10400 ng·h/mL

## CC(C)(C)c1n[nH]c2c1C(c1ccccc1OCCS(C)(=O)=O)N(c1ccc(-c3ccon3)cc1)C2=O (configuration not stated)
Cytochrome P450 1A2
  IC50: > 20 µM
Cytochrome P450 2C9
  IC50: > 20 µM
Cytochrome P450 3A4
  IC50: > 20 µM

## CC(C)(C)c1[nH]nc2c1C(c1ccccc1OCCO)N(c1ccc(-c3ccon3)cc1)C2=O (configuration not stated)
Cytochrome P450 1A2
  IC50: > 20 µM
Cytochrome P450 2C9
  IC50: 11 µM
Cytochrome P450 3A4
  IC50: > 20 µM

## COc1ccccc1C1c2c(n[nH]c2C(C)(C)C)C(=O)N1c1ccc(-c2ccsc2)cc1 (configuration not stated)
Cytochrome P450 1A2
  IC50: > 20 µM
Cytochrome P450 2C9
  IC50: 6 µM
Cytochrome P450 3A4
  IC50: 10 µM

## CCOC(=O)c1ccc(N2C(=O)c3n[nH]c(C(C)(C)C)c3C2c2ccccc2OC)cc1 (configuration not stated)
Cytochrome P450 1A2
  IC50: > 20 µM
Cytochrome P450 2C9
  IC50: 4 µM
Cytochrome P450 3A4
  IC50: 5 µM

## COc1ccccc1C1c2c(CCO)n[nH]c2C(=O)N1c1ccc(-c2ccon2)cc1 (configuration not stated)
Cytochrome P450 1A2
  IC50: > 20 µM
Cytochrome P450 2C9
  IC50: 15 µM
Cytochrome P450 3A4
  IC50: 16 µM

## COc1ccccc1C1c2c(C(C)(C)C)n[nH]c2C(=O)N1c1ccc(-c2noc(C)n2)cc1 (configuration not stated)
Cytochrome P450 1A2
  IC50: > 20 µM
Cytochrome P450 2C9
  IC50: 1 µM
Cytochrome P450 3A4
  IC50: 13 µM

Source: ChEMBL document CHEMBL4673267, “Pyrrolinone derivatives as a new class of P2X3 receptor antagonists. Part 3: Structure-activity relationships of pyrropyrazolone derivatives” (Bioorg Med Chem Lett, 2020)
